Structures are written as SMILES. Where only a bound is given, the exact number is not on record here.

For assay [1], the target named is 11-beta-hydroxysteroid dehydrogenase 1 (Mus musculus) (UniProt P50172). Kind of assay: Inhibition of mouse microsomal 11beta-HSD1 overexpressed in HEK293 cells using [3H]-cortisone as substrate assessed as formation of [3H]-cortisol at 10 uM using [3H]cortisone by scintillation proximity assay in presence of NADPH. The procedure, abridged:
(§1)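 Human or mouse 11β-HSD1 inhibition measured in vitro by scintillation proximity assay (SPA). Every isolate was first screened at a single concentration of 10 μM. […] Glycyrrhetinic acid served as the positive control. Other assay conditions follow an earlier report.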
(SPA uses beads or plates that emit light when radiolabelled molecules are held near them.)

Assay [2] concerns the target 11-beta-hydroxysteroid dehydrogenase 1 (Mus musculus, UniProt P50172). Put plainly: Inhibition of mouse microsomal 11beta-HSD1 overexpressed in HEK293 cells using [3H]-cortisone as substrate assessed as formation of [3H]-cortisol using [3H]cortisone by scintillation proximity assay in presence of NADPH.
The target in assay [3] is T1, 11-beta-hydroxysteroid dehydrogenase 1 (Homo sapiens, UniProt P28845). Put plainly: Inhibition of human microsomal 11beta-HSD1 overexpressed in HEK293 cells using [3H]-cortisone as substrate assessed as formation of [3H]-cortisol at 10 uM using [3H]cortisone by scintillation proximity assay in presence of NADPH. A digest of the protocol:
as §1
Target sequence in this assay (P28845 whole entry, looked up): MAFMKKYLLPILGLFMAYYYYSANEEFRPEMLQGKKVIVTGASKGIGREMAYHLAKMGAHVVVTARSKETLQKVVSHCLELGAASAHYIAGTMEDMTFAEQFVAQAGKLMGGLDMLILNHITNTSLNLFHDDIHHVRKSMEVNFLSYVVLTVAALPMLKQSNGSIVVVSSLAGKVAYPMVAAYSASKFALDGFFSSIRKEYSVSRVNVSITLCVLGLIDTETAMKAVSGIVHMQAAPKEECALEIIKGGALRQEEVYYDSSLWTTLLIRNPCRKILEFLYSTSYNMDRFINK

Assay [4] deals with T1, 11-beta-hydroxysteroid dehydrogenase 1. Put plainly: Inhibition of human microsomal 11beta-HSD1 overexpressed in HEK293 cells using [3H]-cortisone as substrate assessed as formation of [3H]-cortisol using [3H]cortisone by scintillation proximity assay in presence of NADPH.
Target sequence in this assay (P28845 whole entry): as the sequence (P28845 whole entry, looked up) above

Sequence of 11-beta-hydroxysteroid dehydrogenase 1 (Mus musculus) (P50172 whole entry, looked up): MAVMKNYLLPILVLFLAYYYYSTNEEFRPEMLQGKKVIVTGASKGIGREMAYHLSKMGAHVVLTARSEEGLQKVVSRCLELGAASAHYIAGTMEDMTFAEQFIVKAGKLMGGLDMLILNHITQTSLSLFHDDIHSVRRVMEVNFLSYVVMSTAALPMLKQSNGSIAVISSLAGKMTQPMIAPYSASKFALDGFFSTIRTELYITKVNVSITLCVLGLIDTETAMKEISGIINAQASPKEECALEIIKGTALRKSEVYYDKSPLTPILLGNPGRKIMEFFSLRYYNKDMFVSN
Sequence of 11-beta-hydroxysteroid dehydrogenase 1 (Mus musculus, UniProt P50172) (P50172 whole entry): as the sequence (P50172 whole entry, looked up) above

For `C[C@@H](C[C@@H](O)[C@H](O)C(C)(C)O)[C@@H]1CC[C@]2(C)C3=CC[C@H]4C(C)(C)C(=O)CC[C@]4(C)[C@H]3CC[C@@]12C`, the inhibition in assay [1] was over 50%; in assay [3], under 50%. In assay [2] (read-out: IC50), the IC50 worked out at 880 nM.
Turning to `C[C@@H]([C@@H]1O[C@@H]1C(O)C(C)(C)O)[C@@H]1CC[C@]2(C)C3=CC[C@H]4C(C)(C)[C@H](O)CC[C@]4(C)[C@H]3CC[C@@]12C` (stereo partly specified), the IC50 in assay [4] was 1900 nM; in assay [2] (read-out: IC50), 1200 nM. The inhibition in assay [1] and in assay [3] was over 50% in each case.
Regarding `C[C@@H](C[C@@H](O)[C@@H]1OC1(C)C)[C@H]1CC[C@@]2(C)C3=CC[C@H]4C(C)(C)[C@@H](O)CC[C@]4(C)[C@H]3CC[C@]12C`, the inhibition in assay [1] was over 50%; in assay [3], under 50%. For the same molecule, the IC50 in assay [2] (read-out: IC50) turned out to be 3800 nM.
The matching figures for `C[C@@H](C[C@@H](O)[C@@H]1OC1(C)C)[C@H]1CC[C@@]2(C)C3=CC[C@H]4C(C)(C)C(=O)CC[C@]4(C)[C@H]3CC[C@]12C`: over 50%, under 50% and 690 nM.
As for `CC(=O)O[C@H]1C[C@@]2(C)[C@H](c3ccoc3)C[C@H]3O[C@]32[C@]2(C)C(=O)C(O)=C3C(C)(C)C(=O)C=C[C@]3(C)[C@@H]12`, the IC50 is 9900 nM in assay [4] and “Not Active” in assay [2] (hek293). For the same molecule, the inhibition in assay [3] was over 50%.

One may read the inhibition as the drop in the measured response relative to a control, in per cent. A word on the IC50: it is the concentration that gives 50% inhibition.

The values above are taken from ChEMBL document CHEMBL4477167, “Limonoids and Triterpenoids as 11β-HSD1 Inhibitors from Walsura robusta” (J Nat Prod, 2016).
